# Measurements from article PMC2266618 (The Journal of General Physiology, 2005).
# Key:
# homomeric ASIC1a = molecular target: T1, homomeric ASIC1a (Rattus norvegicus, UniProt P55926); experiment: Direct opening of ASIC1a channels by PcTx1; assay type: cell-based; conditions: 100 μM amiloride
# T1 sequence (P55926 1-526): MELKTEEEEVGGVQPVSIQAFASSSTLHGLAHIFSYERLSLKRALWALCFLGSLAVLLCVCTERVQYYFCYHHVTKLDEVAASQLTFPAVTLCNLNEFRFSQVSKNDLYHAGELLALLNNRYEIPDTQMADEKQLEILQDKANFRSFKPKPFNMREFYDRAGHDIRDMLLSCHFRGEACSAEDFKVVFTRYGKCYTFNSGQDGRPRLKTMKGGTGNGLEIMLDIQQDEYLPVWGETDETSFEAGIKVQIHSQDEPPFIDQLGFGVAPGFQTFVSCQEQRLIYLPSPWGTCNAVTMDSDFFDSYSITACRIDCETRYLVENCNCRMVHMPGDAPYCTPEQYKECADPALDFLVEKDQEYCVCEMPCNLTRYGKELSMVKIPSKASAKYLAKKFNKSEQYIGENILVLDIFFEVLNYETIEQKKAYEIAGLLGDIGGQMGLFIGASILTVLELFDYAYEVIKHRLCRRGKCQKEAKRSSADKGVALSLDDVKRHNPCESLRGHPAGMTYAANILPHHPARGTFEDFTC
# Procedure, shortened: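 Rat ASIC1a cRNA (0.01 ng) injected into stage V-VI Xenopus oocytes, kept 2-4 d in OR-2 (pH 7.3); whole-cell currents at -70 mV. The conditioning solution was switched from 1.8 to 0.1 mM Ca2+ (with 0.1 mM flufenamic acid) at pH 7.35, together with 100 nM test peptide toxin in 0.05% BSA. The transient inward current was tested with 100 µM amiloride.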
# ASIC3 = conditions: ref Diochot et al., 2004, cited from earlier work
# ASIC1a = conditions: ref Diochot et al., 2004; cited from earlier work
"block of PcTx1-elicited currents by amiloride (homomeric ASIC1a; 100 nM PcTx1 coapplied with pH 7.1, n = 3)","block of PcTx1-elicited currents by amiloride (homomeric ASIC1a; 100 nM PcTx1 with 0.1 mM Ca2+ at pH 7.35, n = 4)",Compound,inhibition of ASIC3 (ASIC3; inhibition during steady state (at pH 7.4)),affinity of the interaction with ASIC3 (ASIC3),inhibition of ASIC1a (ASIC1a)
could be blocked,could be blocked,N=C(N)NC(=O)c1nc(Cl)c(N)nc1N [amiloride],–,–,–
–,–,APETx2,inhibits,nanomolar affinity,does not inhibit
